Measured values of several laboratories.
Target: Serine/threonine-protein kinase VRK2 (VRK2, Homo sapiens, UniProt Q86Y07)

COc1ccnn2ncc(-c3ccnc(N(C)C)n3)c12
remaining binding (binding; 1 µM): 100%

CNC(=O)[C@@H]1CC[C@@H](n2c(-c3ccc4cnccc4c3)nc3ccc(C(=O)NCc4cccc(C(N)=O)c4)cc32)C1
remaining binding (binding, competition with immobilised ligand; 1 µM): 100%

C[C@H](c1ccnc(Nc2nc3ccc(-c4cc(N(C)C)ncn4)cc3[nH]2)c1)N1CCN(C(=O)CC(F)(F)F)CC1
remaining binding (cell-free assay, competition with immobilised ligand; 0.1 µM): 94%

CC1CCCN1c1nccc(-c2cnn3ncccc23)n1 (stereo not shown)
remaining binding (binding; 1 µM): 100%

CC(C)CC(=O)N1CCc2nc(-c3ccc(Br)cc3)nc(N(C)Cc3ccccc3)c2C1
remaining binding (cell-free assay, competition with immobilised ligand; 0.1 µM): 77%

Cc1cnc(Nc2ccc(C(=O)N3CCC(N4CCCC4)CC3)cc2)nc1-c1cc2ccccc2s1
remaining binding (binding, competition with immobilised ligand; 1 µM): 81%

CCN1CCN(Cc2ccc(C(=O)Nc3ccc(C)c(Oc4ccc5c(c4)CC(=O)N5)c3)cc2C(F)(F)F)CC1
remaining binding (binding, competition with immobilised ligand; 1 µM): 100%

CC(=O)C1=C(C)N(c2cccc(C(F)(F)F)c2)C(=O)N[C@@H]1c1ccc(C#N)nc1
remaining binding (cell-free assay, competition with immobilised ligand; 1 µM): 77.6%

COc1ncc2cc3ccccc3nc2c1C#N
remaining binding (cell-free assay, competition with immobilised ligand; 5 µM): 98%

CNC(=O)Nc1ccc2c(c1)CC[C@@]21OC(=O)N(CC(=O)N(Cc2ccc(F)cc2)[C@@H](C)C(F)(F)F)C1=O
remaining binding (cell-free assay, competition with immobilised ligand; 1 µM): 91%

c1cnn2ncc(-c3ccnc(N4CCC45COC5)n3)c2c1
remaining binding (binding; 1 µM): 74%

CCCNc1nc(C#Cc2ccc(Cl)s2)nc2c1ncn2[C@H]1[C@H](O)[C@H](O)[C@]2(C(=O)NC)C[C@H]12
remaining binding (binding, competition with immobilised ligand; 10 µM): 31%

CN(C)c1nccc(-c2cnn3ncccc23)n1
remaining binding (binding; 1 µM): 80%

O=C(Nc1c[nH]nc1C(=O)NC1CCNCC1)c1cc(F)cc(F)c1
remaining binding (binding, competition with immobilised ligand; 1 µM): 100%

FC(F)(F)Oc1cccc(-c2cnc3ccc(-c4ccncc4)nn23)c1
remaining binding (binding, competition with immobilised ligand; 5 µM): 75%

CN([C@@H]1CCc2c(CC(=O)O)c3cc(S(C)(=O)=O)ccc3n2C1)S(=O)(=O)c1ccc(F)cc1
remaining binding (cell-free assay, competition with immobilised ligand; 1 µM): 94%

C[C@@H]1CCN(c2nccc(-c3cnn4ncccc34)n2)C1
remaining binding (binding; 1 µM): 82%

NS(=O)(=O)c1cc(NC(=O)Cc2ccccc2)ccc1Oc1cccc(Cl)c1
remaining binding (cell-free assay, competition with immobilised ligand; 1 µM): 100%

O=C(c1ccc(Nc2ncc(Cl)c(-c3ccc(Cl)s3)n2)cc1)N1CCC(N2CCCC2)CC1
remaining binding (binding, competition with immobilised ligand; 1 µM): 56%

O=C(NCCCC1CCCCC1)c1ccc(CNC(=O)c2cnn(-c3ccccc3)c2C(F)(F)F)cc1
remaining binding (cell-free assay, competition with immobilised ligand; 0.1 µM): 100%

O=C(c1ccc(Nc2ncc(Cl)c(-c3cc4ccccc4s3)n2)cc1)N1CCC(N2CCCC2)CC1
remaining binding (binding, competition with immobilised ligand; 1 µM): 70%

N[C@@H]1CCN(c2nccc(-c3cnn4ncccc34)n2)C1
remaining binding (binding; 1 µM): 100%
